Consider seven compounds from ChEMBL document CHEMBL1772990, “Biomimetic syntheses and antiproliferative activities of racemic, natural (-), and unnnatural (+) glyceollin I” (2011).

A short description of assay [1]: Antiproliferative activity against estrogen receptor-deficient human NCI-ADR-RES cells incubated with 0.003 nM of estradiol and 0.01 nM of testosterone after 48 hrs by sulforhodamine B assay in presence of 5% fetal bovine serum. The format is functional. The gist of the method: (§1)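 Low-E2 condition: MCF7 and NCI-ADR-RES cells were precultured at least 4 days in RPMI with 5% FBS and no NuSerum, then seeded in it at 3500 and 6000 cpw. MCF12A cells were seeded at 1600 cpw in their maintenance medium (DMEM/F-12 with insulin, hydrocortisone, EGF, cholera toxin, 5% FBS). Agents were added in 5% FBS RPMI. After 48 h, growth was read by sulforhodamine B OD versus 0.25% DMSO controls, with GI50 from a Hill fit.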
On the technique in general: Sulforhodamine B stains cellular protein and so reports cell mass.

For assay [2], the system named is MCF7. Briefly: Antiproliferative activity against human MCF7 cells expressing estrogen receptor incubated with 0.06 nM of estradiol and 0.07 nM of testosterone after 48 hrs by sulforhodamine B assay in presence of fetal bovine serum and NuSerum. The format is functional. Conditions: MCF7, 48 h. The gist of the method: (§2)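 Sulforhodamine B growth assay with 48 h agent exposure at 37 °C in 5% CO2. Seeding densities were preset to give exponential growth with final OD below 2.0. Percent growth was taken from OD versus matched vehicle-only (0.25% DMSO) controls. GI50 came from a Hill equation fit, with values averaging eight sets of duplicate wells across a concentration range.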

A short description of assay [3]: Antiproliferative activity against estrogen receptor-deficient human NCI-ADR-RES cells incubated with 100 nM of estradiol and 0.07 nM of testosterone after 48 hrs by sulforhodamine B assay in presence of fetal bovine serum and NuSerum. The format is functional. The gist of the method: (§3)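 High-E2 condition: cells were seeded as for the intermediate-E2 tests. Agents were added in 5% FBS/5% NuSerum medium with E2 added to give 100 nM final during exposure. After 48 h at 37 °C in 5% CO2, sulforhodamine B staining gave percent of matched 0.25% DMSO vehicle-control growth. GI50 came from a Hill equation fit, averaging eight sets of duplicate wells.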

Assay [4] in a line: Antiproliferative activity against estrogen receptor-deficient human NCI-ADR-RES cells incubated with 0.06 nM of estradiol and 0.07 nM of testosterone after 48 hrs by sulforhodamine B assay in presence of fetal bovine serum and NuSerum. The format is functional. The gist of the method:
as §2

The subject of assay [5] is MCF7. Kind of assay: Antiproliferative activity against human MCF7 cells expressing estrogen receptor incubated with 0.003 nM of estradiol and 0.01 nM of testosterone after 48 hrs by sulforhodamine B assay in presence of 5% fetal bovine serum. It counts as functional. Conditions: MCF7, 48 h. A digest of the protocol:
as §1

In assay [6] the test system is MCF7. Kind of assay: Antiproliferative activity against human MCF7 cells expressing estrogen receptor incubated with 100 nM of estradiol and 0.07 nM of testosterone after 48 hrs by sulforhodamine B assay in presence of fetal bovine serum and NuSerum. The format is functional. The settings on record: MCF7, 48 h. A digest of the protocol: as §3
Assay [7] concerns MCF-12A. Kind of assay: Antiproliferative activity against estrogen receptor-deficient human MCF12A cells incubated with 0.003 nM of estradiol and 0.01 nM of testosterone after 48 hrs by sulforhodamine B assay in presence of 5% fetal bovine serum. It counts as functional. A digest of the protocol:
as §1

Assay [8] relates to MCF-12A. Kind of assay: Antiproliferative activity against estrogen receptor-deficient human MCF12A cells incubated with 0.06 nM of estradiol and 0.07 nM of testosterone after 48 hrs by sulforhodamine B assay in presence of fetal bovine serum and NuSerum. It counts as functional. A digest of the protocol:
as §2

Assay [9] deals with PC-3. Kind of assay: Antiproliferative activity against androgen receptor-deficient human PC3 cells incubated with 0.6 nM of estradiol and 0.7 nM of testosterone after 48 hrs by sulforhodamine B assay. It counts as functional. Conditions: PC-3, 48 h. A digest of the protocol: as §2
Assay [10] concerns DU-145. Kind of assay: Antiproliferative activity against androgen receptor-deficient human DU145 cells incubated with 0.6 nM of estradiol and 0.7 nM of testosterone after 48 hrs by sulforhodamine B assay. The format is functional. Conditions: DU-145, 48 h. A digest of the protocol: as §2
Assay [11] relates to LNCaP. Briefly: Antiproliferative activity against human LNCAP cells expressing androgen receptor incubated with 0.6 nM of estradiol and 0.7 nM of testosterone after 48 hrs by sulforhodamine B assay. It counts as functional. A digest of the protocol: as §2
Assay [12] has as its system MCF-12A. Kind of assay: Antiproliferative activity against estrogen receptor-deficient human MCF12A cells incubated with 100 nM of estradiol and […] of testosterone after 48 hrs by sulforhodamine B assay in presence of fetal bovine serum and NuSerum.

One may read the GI50 as the concentration giving 50% growth inhibition. As for `CC1(C)C=Cc2c(ccc3c2OC[C@]2(O)c4ccc(O)cc4O[C@H]32)O1`, the GI50 in assay [1] was 42.7 µM; in assay [2], 24 µM; in assay [3], 30.2 µM; in assay [4], 44.7 µM; in [5], 22.9 µM; in assay [6], 21.4 µM. Further, the GI50 is 38 µM in [7]; 38.9 µM in [8]; 47.9 µM in assay [9]; 57.5 µM in assay [10]; 27.5 µM in assay [11]; 46.8 µM in assay [12].

In the case of `CCC(=C(c1ccc(O)cc1)c1ccc(OCCN(C)C)cc1)c1ccccc1`, the GI50 in assay [1] was 4.47 µM; in [2] it was 1.91 µM; in assay [3], 7.76 µM; in [4], 6.17 µM; in [5], 1.41 µM; in assay [6] it was 3.47 µM. For the same compound, the GI50 in assay [7] was 3.31 µM; in [8], 3.89 µM; in assay [9] it was 7.59 µM; in assay [10], 10.7 µM; in assay [11], 8.32 µM; in assay [12], 3.24 µM.

As to `CC1(C)C=Cc2c(ccc3c2OCC2(O)c4ccc(O)cc4OC32)O1` (racemic), the GI50 in assay [1] was 41.7 µM; in [2], 20 µM; in assay [3] it was 45.7 µM; in assay [4], 37.2 µM; in assay [5], 17.4 µM; in assay [6], 18.2 µM. Also, the GI50 was 47.9 µM in assay [7]; 45.7 µM in assay [8]; 32.4 µM in assay [9]; 29.5 µM in [10]; 12.9 µM in assay [11]; 51.3 µM in assay [12].

With `C[C@]12CC[C@@H]3c4ccc(O)cc4C[C@@H](CCCCCCCCC[S+]([O-])CCCC(F)(F)C(F)(F)F)[C@H]3[C@@H]1CC[C@@H]2O` (some centres undefined) [FULVESTRANT], the GI50 in assay [1] was more than 100 µM; in [2], 158 µM; in [3], more than 100 µM; in assay [4] it was more than 100 µM; in assay [5], less than 0.01 µM; in assay [6], 794 µM. In addition, the GI50 in assay [7] is more than 100 µM; in assay [8], more than 100 µM; in [9], more than 100 µM; in [10] it was more than 100 µM; in assay [11], 398 µM; in assay [12], more than 100 µM.

As to `O=c1c(-c2ccc(O)cc2)coc2cc(O)cc(O)c12` [GENISTEIN], the 50% growth inhibitory concentration (GI50) was 32.4 µM in assay [1]; 45.7 µM in assay [2]; 26.9 µM in assay [3]; 17 µM in assay [4]; 61.7 µM in assay [5]; 52.5 µM in [6]. Further, the GI50 was 32.4 µM in assay [7]; 21.9 µM in assay [8]; 42.7 µM in assay [9]; 50.1 µM in assay [10]; 38.9 µM in assay [11]; 30.2 µM in assay [12].

For the compound `CC1(C)C=Cc2c(ccc3c2OC[C@@]2(O)c4ccc(O)cc4O[C@@H]32)O1` [GLYCEOLLIN I], the concentration for 50% growth inhibition (GI50) in assay [1] is 24.5 µM; in assay [2], 13.8 µM; in assay [3] it was 29.5 µM; in [4] it was 30.2 µM; in assay [5] it was 13.2 µM; in assay [6], 15.1 µM. Further, the GI50 in assay [7] was 33.1 µM; in [8] it was 27.5 µM; in assay [9] it was 30.9 µM; in assay [10], 36.3 µM; in [11], 11.5 µM; in assay [12], 38 µM.

Turning to `CC/C(=C(\c1ccccc1)c1ccc(OCCN(C)C)cc1)c1ccccc1` [TAMOXIFEN], the GI50 is 5.75 µM in assay [1]; 2.95 µM in [2]; 11.5 µM in assay [3]; 9.55 µM in assay [4]; 2.29 µM in [5]; 5.62 µM in [6]. For the same compound, the GI50 is 5.75 µM in assay [7]; 6.92 µM in assay [8]; 11 µM in [9]; 13.8 µM in [10]; 10 µM in [11]; 5.75 µM in assay [12].
